Most compounds without a hit are left out; they make up all but 1.8% or so of the library.
STAT3 act – activators of IL-6 induced STAT3 signaling | AID 871 | activation (% of control), % at 5.6 µM | U3A cells, IL-6 STAT3-luciferase reporter, luminescence; 100% = signal with IL-6 EC80 alone | 190,000 compounds, 0.91% hits;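 active means activation above the screen-wide mean of compound activation plus 3 SD, cut at about 130% in these data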
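System – human U3A cells carrying STAT3-luciferase construct · Probe or stimulus – Interleukin-6, 33 ng/mL · Schedule – compound 1 h, then IL-6 6 h at 37 °C · Signal – luminescence from STAT3-driven luciferase reporter · Evaluation – percent of IL-6-only median luminescence · Benchmarks – IL-6-only high control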
PERK inhibitor – human PERK inhibition, primary cell-based screen | Q9NZJ5 | CHO PERK-DD fusion, SEAP luminescence translation reporter | inhibition, % at 5.6 µM | 220,000 compounds, 0.17% hits | AID 1416;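 active means inhibition above the mean inhibition of all tested compounds plus 3 SD, set separately per screening campaign, cut at about 2.9% in these data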;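 further: PERK kinase domain activated by AP20187 dimerizer at 100 nM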
STAT1 blocker – reduces IFN-gamma driven STAT1 reporter signal | NIH 3T3 STAT1-luciferase reporter, luminescence | inhibition, % at 5.5 µM | 200,000 compounds, 0.35% hits;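 active means inhibition above a set limit, the mean inhibition across all tested compounds plus 3 SD, cut at about 34% in these data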
STAT3 inh-1 – inhibitors of IL-6 induced STAT3 signaling. AID 862. U3A cells, IL-6 STAT3-luciferase reporter, luminescence; host cell line lacks STAT1. 190,000 compounds, 0.89% hits. inhibition, % at 5.5 µM;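 active means inhibition above the mean inhibition across all screened compounds plus 3 SD, cut at about 44% in these data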
STAT3 inh-2 – STAT3 inhibition, confirmation assay. inhibition, % at 5.7 µM. shares compounds with STAT3 inh-1. U3A cells, IL-6 STAT3 luciferase reporter, luminescence; cell line lacks STAT1. 1,200 compounds, 45% hits;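 active means inhibition above the hit cutoff computed for the primary STAT3 screen, cut at about 44% in these data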
NFkB inh 2 – NF-kappaB inhibition in STAT3 inhibitor counter-screen. 1,200 compounds, 36% hits. shares compounds with STAT3 inh-1. HEK293T NF-kB luciferase reporter, TNF-alpha induced. inhibition, % at 5.7 µM;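 active means inhibition above the mean of solvent-only control wells plus 3 SD, cutoff set per campaign, cut at about 13% in these data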
STAT1 inh STAT3c – counter-screen for STAT3 inhibitors: STAT1 inhibition; shares compounds with STAT3 inh-1; NIH 3T3 STAT1-luciferase reporter, IFN-gamma induced, luminescence; inhibition, % at 5.7 µM; 1,200 compounds, 27% hits;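 active means inhibition above the mean plus 3 SD of solvent-only control wells, limit set per screening run, cut at about 16% in these data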
Of the large screens only hits and unclear results are named; the others gave an inactive call (follow-up assays come after a bar, where shown).

C#CCNC(=O)C1=C[C@@H](C2CCCCC2)[C@H](CCCO)[C@@H](OCC)O1	none (no result: STAT3 act, STAT3 inh-1)
CCCN1C(=O)C(O)(c2c(C)[nH]c3ccccc23)c2ccccc21 (stereo not given)	none (no result: STAT3 act, STAT1 blocker, STAT3 inh-1)
Cc1cc(Cl)c(S(=O)(=O)N2CCN(c3ccc(F)cc3)CC2)cc1OCC(=O)NC1CCCCC1	STAT3 inh-1 88.4 | STAT3 inh-2 84.6 | NFkB inh 2 35.1 | STAT1 inh STAT3c inactive
COc1ccc(-n2ncc3c(NC(C)C)ncnc32)cc1	STAT3 inh-1 56 | STAT3 inh-2 inactive | NFkB inh 2 inactive | STAT1 inh STAT3c inactive
COc1cc(OC)cc(C(=O)Nn2c(C)nc3ccccc3c2=O)c1	none
COc1ccc(/C=C/c2cc(-c3ccc(C)cc3)o[n+]2C)cc1	STAT3 inh-1 44 | STAT3 inh-2 inactive | NFkB inh 2 inactive | STAT1 inh STAT3c 20
C/C(=N\NC(=O)c1ccc(Cl)c(S(=O)(=O)Nc2ccccc2Cl)c1)c1ccncc1	none
Cn1ccnc1SCC(=O)c1ccc([N+](=O)[O-])cc1	none
Cc1ccc2nc(-c3sc4nc(C)ccc4c3N)[nH]c2c1	none
O=C(c1ccccc1)N1CCC(c2nc(-c3ccc(S(=O)(=O)NCC4CCCO4)cc3)no2)CC1 (stereo not given)	STAT3 inh-1 69 | STAT3 inh-2 inactive | NFkB inh 2 22 | STAT1 inh STAT3c 27
Oc1ccccc1-c1nc(N2CCCC2)c2ccccc2n1	none
CCCCOc1ccc(C(=O)Nc2cccc(C)n2)cc1	STAT3 inh-1 48 | STAT3 inh-2 inactive | NFkB inh 2 inactive | STAT1 inh STAT3c inactive
CCn1cc(Cl)c(C(=O)N2N=C(c3ccc4ccccc4c3)CC2c2ccccc2O)n1 (stereo not given)	none
Nc1ccc(N2CCCCC2)c(Cl)c1	none
COc1ccccc1Nc1nnc(SCC2CCCCO2)s1 (stereo not given)	STAT3 inh-1 63.9 | STAT3 inh-2 inactive | NFkB inh 2 inactive | STAT1 inh STAT3c inactive
COc1ccc2[nH]c3c(c2c1)CCn1c-3nc2ccccc2c1=O	STAT3 inh-1 51 | STAT3 inh-2 inactive | NFkB inh 2 inactive | STAT1 inh STAT3c inactive
O=C(Nc1ccc2c(c1)OCCO2)Nc1ccc2c(c1)OCO2	STAT3 inh-1 54 | STAT3 inh-2 inactive | NFkB inh 2 inactive | STAT1 inh STAT3c inactive
CN1C(=O)CSc2ccc(NC(=O)N3CCN(c4ccccn4)CC3)cc21	none
CCOCCCNc1ncnc2c1[nH]c1ccccc12	none
Cc1nn(-c2ccc(F)cc2)c(C)c1CN1CCN(CCC(C)C)C(CCO)C1 (stereo not given)	none
COc1ccc(/C=N/Nc2nc3ccccc3o2)cc1O	none
CCCCOc1ncnc2c1[nH]c1ccc(F)cc12	STAT3 inh-1 82.6 | STAT3 inh-2 74.2 | NFkB inh 2 18.6 | STAT1 inh STAT3c 31.8
COC(=O)c1ccc(COC(=O)c2[nH]c(C)c(C(C)=O)c2C)o1	STAT3 inh-1 47 | STAT3 inh-2 52 | NFkB inh 2 inactive | STAT1 inh STAT3c inactive
Cc1cc(C)[n+](C)n1CC(O)Cn1c2ccccc2c2ccccc21 (stereo not given)	none
CCc1nn2cc(-c3ccccc3)nc2s1	STAT3 inh-1 91.3 | STAT3 inh-2 69.2 | NFkB inh 2 37.8 | STAT1 inh STAT3c inactive
CS(=O)(=O)N1CCCC(c2nc(-c3ccc(S(=O)(=O)NCc4ccccc4)cc3)no2)C1 (stereo not given)	STAT3 inh-1 66 | STAT3 inh-2 72 | NFkB inh 2 26 | STAT1 inh STAT3c 22
Nc1nc2ccccc2n1C(=O)c1ccccc1	STAT3 inh-1 67 | STAT3 inh-2 inactive | NFkB inh 2 inactive | STAT1 inh STAT3c inactive
Nc1nnn(CC(=O)N/N=C/c2cn[nH]c2-c2ccccc2)n1	none (no result: STAT3 act, STAT1 blocker, STAT3 inh-1)
CN(CCN1CCOCC1)Cc1nc(-c2ccccc2)no1	none
Cc1cccc(OCC(=O)Nc2ccc(N3CCN(C(=O)c4ccco4)CC3)cc2)c1	STAT3 inh-1 54 | STAT3 inh-2 49 | NFkB inh 2 inactive | STAT1 inh STAT3c 17
O=C(Nc1ccc(S(=O)(=O)N2CCCC2)cc1)c1ccc(CN2CCc3ccccc3C2)cc1	STAT3 inh-1 82.1 | STAT3 inh-2 84.8 | NFkB inh 2 33.7 | STAT1 inh STAT3c inactive
Cc1nn2cc(-c3ccc(Cl)cc3)nc2s1	STAT3 inh-1 52.5 | STAT3 inh-2 inactive | NFkB inh 2 inactive | STAT1 inh STAT3c inactive
Cc1cccn2c(=O)c(/C=N/O)c(N3CCOCC3)nc12	none
CCn1c(SCC(=O)N2CCN(c3ccccc3)CC2)nnc1-c1c[nH]c2ccccc12	STAT3 inh-1 50.7 | STAT3 inh-2 inactive | NFkB inh 2 inactive | STAT1 inh STAT3c inactive
Oc1ccccc1-c1cc(-c2ccc3c(c2)OCCO3)n[nH]1	STAT3 inh-1 55 | STAT3 inh-2 inactive | NFkB inh 2 inactive | STAT1 inh STAT3c inactive
Cc1ccc(NC2=Nc3ccccc3CS2)cc1	STAT3 inh-1 59.0 | STAT3 inh-2 inactive | NFkB inh 2 inactive | STAT1 inh STAT3c inactive
Cc1ccc(-n2nnnc2CN2CCCCC2)cc1	none
FC(F)(F)c1cc(-c2ccccc2)nc2nc(N3CCOCC3)sc12	none
O=C(CNS(=O)(=O)c1cccs1)NCc1ccccc1	none
COc1cccc(-c2cn3nc(C)c(C)nc3n2)c1	none
CCN(CC)c1ccc2cc(NC(=O)CCC(=O)O)c(=O)oc2c1	STAT3 inh-1 70 | STAT3 inh-2 65 | NFkB inh 2 29 | STAT1 inh STAT3c 28
O=C(Nc1ccccc1)c1ccc(S(=O)(=O)N2CCOCC2)cc1	none
N=c1c2c(n(Cc3ccc(Cl)cc3)c3c1CCC3)CCC2	STAT3 inh-1 53.9 | STAT3 inh-2 43.5 | NFkB inh 2 inactive | STAT1 inh STAT3c 23.7
N=c1c2c(n(Cc3cccc(Cl)c3)c3c1CCC3)CCCC2	STAT3 inh-1 54.2 | STAT3 inh-2 45.0 | NFkB inh 2 inactive | STAT1 inh STAT3c 24.7
O=C(Nc1ccc2c(c1)OCCO2)c1cc2ccccc2o1	STAT3 inh-1 66 | STAT3 inh-2 inactive | NFkB inh 2 inactive | STAT1 inh STAT3c inactive
O=C(/C=C\Nc1ccc2c(c1)OCO2)c1ccc(Cl)s1	STAT3 inh-1 62 | STAT3 inh-2 inactive | NFkB inh 2 inactive | STAT1 inh STAT3c inactive
Cc1sc(NC(=O)CN2CCOCC2)nc1-c1ccc2c(c1)CCN2S(=O)(=O)c1ccccc1	STAT3 inh-1 65.7 | STAT3 inh-2 52.5 | NFkB inh 2 21.6 | STAT1 inh STAT3c 20.3
Cc1sc2ncnc(NCc3cccs3)c2c1C	STAT3 inh-1 48 | STAT3 inh-2 inactive | NFkB inh 2 inactive | STAT1 inh STAT3c inactive
O=C1C2C3c4ccccc4C(c4ccccc43)[C@@H]2c2nc3ccccc3n21 (stereo not given in full)	STAT3 inh-1 48 | STAT3 inh-2 57 | NFkB inh 2 inactive | STAT1 inh STAT3c inactive
O=C1c2ccccc2-c2nnc(-c3ccc(F)cc3)cc21	STAT3 inh-1 56 | STAT3 inh-2 47 | NFkB inh 2 19 | STAT1 inh STAT3c inactive
O=C(Nc1ncc2c(n1)-c1ccccc1CC2)C1CC1	STAT3 inh-1 45 | STAT3 inh-2 inactive | NFkB inh 2 inactive | STAT1 inh STAT3c inactive

Compound activity deposited in PubChem BioAssay by The Scripps Research Institute Molecular Screening Center.
